Assay outcomes: PubChem, Sanford-Burnham Center for Chemical Genomics
Rows were chosen to be rich in hits. Some 1.1% of all compounds tested hit in one or more screens of this group.
G6PDH CS – inhibits Leuconostoc G6PDH, flagging false hits in G6PDH-based assays. Purified L. mesenteroides G6PDH, diaphorase/resazurin coupled fluorescence, 45 min. inhibition, % at 5 µM. 200,000 compounds, 0.12% hits. AID 1020; in the data active means inhibition above about 50%
Diaph inh CS – counter-screen for diaphorase-based assays: diaphorase inhibitors and chemical oxidizers. diaphorase resazurin-to-resorufin fluorescence, NADH, 16 min; bacterial (C. kluyveri) enzyme, not human. inhibition, % at 20 µM. 190,000 compounds, 0.69% hits. AID 1217;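 active means primary screen inhibition at 20 µM above a set limit, cut at about 50% in these data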;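 further: plate controls were DMSO with full reaction for no effect and wells lacking NADH for full effect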
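Assay system – diaphorase enzyme from Clostridium kluyveri · Amount – diaphorase 0.14 U/mL (working solution) · Times – reaction incubation of 16 min at room temperature · Controls – No-NADH positive control and DMSO neutral control · Signal – resorufin fluorescence 544/590 nm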
PMI act – phosphomannose isomerase (human) activation; 190,000 compounds, 0.005% hits; P34949; activation factor at 20 µM; purified human PMI, coupled resazurin fluorescence, 20 min; stronger effect = higher value; 1 = vehicle control, 0 substrate-free wells;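 active means activation factor of 2 or more at 20 µM, relative to plate controls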
Target sequence (P34949 whole entry, looked up): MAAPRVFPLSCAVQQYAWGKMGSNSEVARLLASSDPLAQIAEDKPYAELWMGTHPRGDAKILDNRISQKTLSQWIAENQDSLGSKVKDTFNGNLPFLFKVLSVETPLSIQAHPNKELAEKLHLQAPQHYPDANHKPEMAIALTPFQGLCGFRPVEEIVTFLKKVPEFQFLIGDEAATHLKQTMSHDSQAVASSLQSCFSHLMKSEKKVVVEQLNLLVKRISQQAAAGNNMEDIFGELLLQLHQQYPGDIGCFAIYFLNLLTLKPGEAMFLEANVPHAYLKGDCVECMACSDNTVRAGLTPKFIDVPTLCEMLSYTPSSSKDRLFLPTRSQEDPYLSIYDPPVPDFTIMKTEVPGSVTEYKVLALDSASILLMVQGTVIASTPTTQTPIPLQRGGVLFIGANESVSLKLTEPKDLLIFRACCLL
Diaphorase act – counter-screen for diaphorase-based assays: diaphorase activators and chemical reducers; Diaphorase/resazurin coupled assay, resorufin fluorescence, 16 min; stronger effect = higher value; 1 = vehicle wells, 0 = NADH-free wells; activation factor at 20 µM; 190,000 compounds, 0.005% hits;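 active means diaphorase activity raised at least twofold by the compound at 20 µM; inactive means activation factor below 2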
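Assay system: Purified diaphorase enzyme from Clostridium kluyveri | Amount: Enzyme 0.07 U/mL final | Dosing: Compound 20 µM once, DMSO 1% | Timing: 16 min reaction at room temperature | Detection: Fluorescence, excitation 544 nm and emission 590 nm | Evaluation: Higher resorufin formation from activation or reduction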
PMI act hi M6P – activators of human phosphomannose isomerase at near-saturating mannose 6-phosphate; P34949; coupled PMI enzyme assay, resazurin fluorescence, 20 min; stronger effect = higher value; 1 = untreated enzyme, 0 = substrate-free blank; activation factor at 20 µM; 190,000 compounds, 0.34% hits; AID 1216;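 active means activation factor of 2 or more at 20 µM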
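Test system: human phosphomannose isomerase with PGI, G6PDH, diaphorase coupling enzymes / Doses: 20 µM compound, 1% DMSO / Times: enzyme reaction with compound 20 min at room temperature / Measured by: Diaphorase-driven resazurin-to-resorufin fluorescence, excitation 544, emission 590 nm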
Starred values were filed as active, the others as inactive.

SMILES	G6PDH CS	Diaph inh CS	PMI act	Diaphorase act	PMI act hi M6P
O=C(O)/C=C/C(=O)N1CCN(c2cccc(Cl)c2)CC1	2	11	1	0.9	1
CC(=O)Nc1cccc(N=NN2CCCCC2)c1	6	8	1	0.9	1
CCOC(=O)Cc1csc(NC(=O)NC2(C(F)(F)F)Oc3cc(Cl)c(Cl)cc3O2)n1	51*	47	0.4	0.5	0.5
N#Cc1sc2nc(C3CC3)cc(-c3ccccc3)c2c1N	-12	25	0.8	0.8	0.8
Clc1ccc(/C(Cc2nc3ccccc3[nH]2)=N\Nc2ccccc2)cc1	19	0	1.8	1	3*
O=c1[nH]c2cc3c(cc2cc1C(c1nnnn1C1CCCC1)N1CCCc2ccccc21)OCCO3 (stereo unspecified)	10	21	0.9	0.8	0.7
O=C(O)c1ccc(N/N=C/c2ccc(-c3ccccc3)cc2)cc1	-5	33	1.6	0.7	2.4*
COC(=O)C1C(c2ccc(N(C)C)cc2)C(C(=O)OC)S(=O)(=O)CS1(=O)=O (stereo unspecified)	11	12	0.8	0.9	0.8
COc1ccc2c(c1)-c1nc(/N=C/c3c(O)ccc4ccccc34)sc1CC2	38	50	0.2	0.5	0.2
Cc1cc(NC(=O)CSc2nnc(C3CC3)n2N)c([N+](=O)[O-])cc1C	-2	19	0.9	0.8	0.8
COc1cc(C2C3=C(CCCC3=O)Nc3[nH]n(-c4ccccc4)c(=O)c32)ccc1OC(C)=O (stereo unspecified)	7	1	1.6	1	2*
Cc1[nH]c2ccccc2c1C(=O)NS(=O)(=O)Nc1ccc(Cl)cc1	-6	8	1.2	0.9	1.1
CC(C)CNC1=CC(=O)CC(c2ccco2)C1 (stereo unspecified)	16	61*	0.6	0.4	0.5
COc1ccccc1N1CCN(C2CCN(C(=O)COc3ccccc3)CC2)CC1	1	12	1	0.9	1
CCOC(=O)CON1C(=O)C(=O)N(OCC(=O)OCC)C2CCCCC21 (stereo unspecified)	10	5	1	0.9	1
CCN1C(=O)c2cccc3c(S(=O)(=O)Nc4ccccc4OC)ccc1c23	0	51*	0.9	0.5	0.9
CCc1cc2c(=O)n(-c3ccccc3)c(=S)[nH]c2s1	6	81*	0.9	0.2	0.9
CC(NC(=O)CCc1nnc(-c2ccc(-c3ccccc3)cc2)o1)c1nc2ccccc2[nH]1 (stereo unspecified)	16	22	0.8	0.8	0.7
CCC(C)n1c(=S)[nH]c2c(sc3ccc([N+](=O)[O-])cc32)c1=O (stereo unspecified)	-8	62*	1	0.4	1
Cc1cc(-c2csc(N)n2)c(C)n1CCc1ccccc1	2	19	1.7	0.8	2*
O=C(Nc1nc(-c2cccnc2)cs1)c1ccccc1[N+](=O)[O-]	5	-3	1	1	1
O=C(CSc1ccccn1)Nc1nncs1	8	10	1	0.9	1
Cc1ccc(-c2nn(CCC(=O)O)cc2CCC(=O)O)cc1	-4	11	1	0.9	1.1
CC(/C=C\C=C\c1ccccc1)=N\NC(=O)c1cncc(Br)c1	4	11	1.6	0.9	1.9
Cc1ccc(NC(=O)C2=C(c3ccccc3)S(=O)(=O)CCS2(=O)=O)cc1	5	-10	1.1	1.1	1.1
Cc1ccc(NC(=O)CN2C(=O)S/C(=C/c3ccc(-c4cc(C(=O)O)ccc4C)o3)C2=O)cc1C	9	71*	0.8	0.3	0.9
O=C(/C(=N/N=C/c1ccc(O)c(O)c1O)c1ccccc1)c1ccccc1	20	62*	0.4	0.4	0.7
O=C1CS/C(=N\C(=O)N2c3ccccc3Sc3ccccc32)N1	8	70*	0.9	0.3	0.9
N#Cc1c(NCCO)nc(NCc2ccccc2)c2c1CCN(Cc1ccccc1)C2	38	59*	0.4	0.4	0.4
